Results: ChEMBL document CHEMBL2062453, “Lead optimization through VLAK protocol: new annelated pyrrolo-pyrimidine derivatives as antitumor agents” (2012)

Assays:
Format in all cases: functional
[1] = system: HL-60(TB); assay: Cytotoxicity against human HL-60(TB) cells assessed as cell growth at 10 uM after 48 hrs by SRB assay relative to control; details: HL-60, 48 h, read-out: Activity
[2] = system: K562; assay: Cytotoxicity against human K562 cells assessed as cell growth at 10 uM after 48 hrs by SRB assay relative to control; details: K562, 48 h, read-out: Activity
How it was run: (§1)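 NCI primary screen of about 60 human tumour lines. Cells inoculated and preincubated, then a single test concentration added and cultures incubated 48 h. Result given as percent growth (G%) of treated versus untreated control cells.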

[3] = system: MOLT-4; assay: Cytotoxicity against human MOLT4 cells assessed as cell growth at 10 uM after 48 hrs by SRB assay relative to control; details: MOLT-4, 48 h, read-out: Activity
[4] = system: RPMI-8226; assay: Cytotoxicity against human RPMI8226 cells assessed as cell growth at 10 uM after 48 hrs by SRB assay relative to control; details: RPMI-8226, 48 h, read-out: Activity
[5] = system: A549; assay: Cytotoxicity against human A549 cells assessed as cell growth at 10 uM after 48 hrs by SRB assay relative to control; details: A549, 48 h, read-out: Activity; how it was run: as §1
[6] = system: EKVX; assay: Cytotoxicity against human EKVX cells assessed as cell growth at 10 uM after 48 hrs by SRB assay relative to control; details: read-out: Activity; how it was run: as §1
[7] = system: HOP-62; assay: Cytotoxicity against human HOP62 cells assessed as cell growth at 10 uM after 48 hrs by SRB assay relative to control; details: HOP-62, 48 h, read-out: Activity; how it was run: as §1
[8] = system: NCI-H226; assay: Cytotoxicity against human NCI-H226 cells assessed as cell growth at 10 uM after 48 hrs by SRB assay relative to control; details: NCI-H226, 48 h, read-out: Activity
[9] = system: NCI-H322M; assay: Cytotoxicity against human NCI-H322M cells assessed as cell growth at 10 uM after 48 hrs by SRB assay relative to control; details: read-out: Activity
[10] = system: NCI-H460; assay: Cytotoxicity against human NCI-H460 cells assessed as cell growth at 10 uM after 48 hrs by SRB assay relative to control; details: NCI-H460, 48 h, read-out: Activity
[11] = system: NCI-H522; assay: Cytotoxicity against human NCI-H522 cells assessed as cell growth at 10 uM after 48 hrs by SRB assay relative to control; details: NCI-H522, 48 h, read-out: Activity
[12] = system: COLO 205; assay: Cytotoxicity against human COLO205 cells assessed as cell growth at 10 uM after 48 hrs by SRB assay relative to control; details: COLO 205, 48 h, read-out: Activity; how it was run: as §1
[13] = system: HCT-116; assay: Cytotoxicity against human HCT116 cells assessed as cell growth at 10 uM after 48 hrs by SRB assay relative to control; details: HCT-116, 48 h, read-out: Activity; how it was run: as §1
[14] = system: HCT-15; assay: Cytotoxicity against human HCT15 cells assessed as cell growth at 10 uM after 48 hrs by SRB assay relative to control; details: HCT-15, 48 h, read-out: Activity; how it was run: as §1
[15] = system: SW-620; assay: Cytotoxicity against human SW620 cells assessed as cell growth at 10 uM after 48 hrs by SRB assay relative to control; details: SW-620, 48 h, read-out: Activity
How it was run: (§2)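 NCI single-dose primary screen across about 60 human tumour lines. Each line was inoculated and preincubated on microtiter plates, then exposed to one concentration of agent for 48 h. Growth is reported as percent growth (G%) of treated cells versus untreated control cells.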

[16] = system: SNB-75; assay: Cytotoxicity against human SNB75 cells assessed as cell growth at 10 uM after 48 hrs by SRB assay relative to control; details: SNB-75, 48 h, read-out: Activity
[17] = system: Malme-3M; assay: Cytotoxicity against human MALME-3M cells assessed as cell growth at 10 uM after 48 hrs by SRB assay relative to control; details: read-out: Activity; how it was run: as §1
[18] = system: M14; assay: Cytotoxicity against human M14 cells assessed as cell growth at 10 uM after 48 hrs by SRB assay relative to control; details: M14, 48 h, read-out: Activity; how it was run: as §1
[19] = system: MDA-MB-435; assay: Cytotoxicity against human MDA-MB-435 cells assessed as cell growth at 10 uM after 48 hrs by SRB assay relative to control; details: MDA-MB-435, 48 h, read-out: Activity
[20] = system: SK-MEL-5; assay: Cytotoxicity against human SK-MEL-5 cells assessed as cell growth at 10 uM after 48 hrs by SRB assay relative to control; details: SK-MEL-5, 48 h, read-out: Activity
[21] = system: UACC-257; assay: Cytotoxicity against human UACC257 cells assessed as cell growth at 10 uM after 48 hrs by SRB assay relative to control; details: UACC-257, 48 h, read-out: Activity; how it was run: as §2
[22] = system: UACC-62; assay: Cytotoxicity against human UACC62 cells assessed as cell growth at 10 uM after 48 hrs by SRB assay relative to control; details: UACC-62, 48 h, read-out: Activity; how it was run: as §2
[23] = system: IGROV-1; assay: Cytotoxicity against human IGROV1 cells assessed as cell growth at 10 uM after 48 hrs by SRB assay relative to control; details: IGROV-1, 48 h, read-out: Activity; how it was run: as §1
[24] = system: OVCAR-3; assay: Cytotoxicity against human OVCAR3 cells assessed as cell growth at 10 uM after 48 hrs by SRB assay relative to control; details: OVCAR-3, 48 h, read-out: Activity
[25] = system: OVCAR-8; assay: Cytotoxicity against human OVCAR8 cells assessed as cell growth at 10 uM after 48 hrs by SRB assay relative to control; details: OVCAR-8, 48 h, read-out: Activity
[26] = system: 786-0; assay: Cytotoxicity against human 786-0 cells assessed as cell growth at 10 uM after 48 hrs by SRB assay relative to control; details: 786-0, 48 h, read-out: Activity; how it was run: as §1
[27] = system: RXF 393; assay: Cytotoxicity against human RXF393 cells assessed as cell growth at 10 uM after 48 hrs by SRB assay relative to control; details: RXF 393, 48 h, read-out: Activity
[28] = system: SN12C; assay: Cytotoxicity against human SN12C cells assessed as cell growth at 10 uM after 48 hrs by SRB assay relative to control; details: read-out: Activity
[29] = system: TK-10; assay: Cytotoxicity against human TK10 cells assessed as cell growth at 10 uM after 48 hrs by SRB assay relative to control; details: TK-10, 48 h, read-out: Activity; how it was run: as §2
[30] = system: DU-145; assay: Cytotoxicity against human DU145 cells assessed as cell growth at 10 uM after 48 hrs by SRB assay relative to control; details: DU-145, 48 h, read-out: Activity; how it was run: as §1
[31] = system: BT-549; assay: Cytotoxicity against human BT549 cells assessed as cell growth at 10 uM after 48 hrs by SRB assay relative to control; details: BT-549, 48 h, read-out: Activity; how it was run: as §1
[32] = system: MDA-MB-468; assay: Cytotoxicity against human MDA-MB-468 cells assessed as cell growth at 10 uM after 48 hrs by SRB assay relative to control; details: MDA-MB-468, 48 h, read-out: Activity

SMILES | growth at 10 µM [1] [%] | growth at 10 µM [2] [%] | growth at 10 µM [3] [%] | growth at 10 µM [4] [%] | growth at 10 µM [5] [%] | growth at 10 µM [6] [%] | growth at 10 µM [7] [%] | growth at 10 µM [8] [%] | growth at 10 µM [9] [%] | growth at 10 µM [10] [%] | growth at 10 µM [11] [%] | growth at 10 µM [12] [%] | growth at 10 µM [13] [%] | growth at 10 µM [14] [%] | growth at 10 µM [15] [%] | growth at 10 µM [16] [%] | growth at 10 µM [17] [%] | growth at 10 µM [18] [%] | growth at 10 µM [19] [%] | growth at 10 µM [20] [%] | other results
CSC1=Nc2c(c(C)c(C)n2CCCC(=O)O)C2=NC(=O)CN12 | 95 | 93 | 103 | 110 | 117 | 105 | 98 | 110 | 112 | 105 | 94 | 137 | 111 | 114 | 110 | 111 | 115 | 110 | 119 | 101 | growth at 10 µM [21]: 120%; growth at 10 µM [22]: 111%; growth at 10 µM [23]: 101%; growth at 10 µM [24]: 113%; growth at 10 µM [25]: 111%; growth at 10 µM [26]: 109%; growth at 10 µM [27]: 122%; growth at 10 µM [28]: 115%; growth at 10 µM [29]: 121%; growth at 10 µM [30]: 118%; growth at 10 µM [31]: 105%; growth at 10 µM [32]: 97%
CCOC(=O)CCCn1c(C)c(C)c2c1N=C(SC)N1CC(=O)N=C21 | 94 | 94 | 98 | 95 | 102 | 104 | 112 | 113 | 111 | 110 | 97 | 132 | 111 | 108 | 110 | 90 | 119 | 106 | 122 | 100 | growth at 10 µM [21]: 111%; growth at 10 µM [22]: 106%; growth at 10 µM [23]: 98%; growth at 10 µM [24]: 162%; growth at 10 µM [25]: 113%; growth at 10 µM [26]: 113%; growth at 10 µM [27]: 121%; growth at 10 µM [28]: 110%; growth at 10 µM [29]: 135%; growth at 10 µM [30]: 149%; growth at 10 µM [31]: 119%; growth at 10 µM [32]: 55%
CSC1=Nc2c(c(C)c(-c3ccccc3)n2CCCC(=O)O)C2=NC(=O)CN12 | 83 | 99 | 87 | 88 | 101 | 95 | 88 | 107 | 131 | 102 | 84 | 153 | 96 | 95 | 94 | 83 | 133 | 104 | 107 | 97 | growth at 10 µM [21]: 99%; growth at 10 µM [22]: 95%; growth at 10 µM [23]: 88%; growth at 10 µM [24]: 109%; growth at 10 µM [25]: 98%; growth at 10 µM [26]: 102%; growth at 10 µM [27]: 96%; growth at 10 µM [28]: 105%; growth at 10 µM [29]: 135%; growth at 10 µM [30]: 116%; growth at 10 µM [31]: 94%; growth at 10 µM [32]: 90%
